# Screening results from PubChem BioAssay.
# GASC1 inh = inhibitors of GASC-1 (KDM4C) histone demethylase, primary screen, biochemical, single concentration HTS; Lysine-specific demethylase 4C (Homo sapiens), Q9H3R0; 96,000 compounds, 0.15% hits; GST-KDM4C 2-372, H3K9me3 peptide, LANCE TR-FRET; inhibition, % at 12.5 µM;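 active = mean replicate inhibition above about 25%, with at least 55% of replicates also reaching it, limit read from the data, passing the limit was not always enough; inconclusive = only one of those two conditions met; inactive = neither condition met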
# Target sequence (Q9H3R0 2-372 limits assumed): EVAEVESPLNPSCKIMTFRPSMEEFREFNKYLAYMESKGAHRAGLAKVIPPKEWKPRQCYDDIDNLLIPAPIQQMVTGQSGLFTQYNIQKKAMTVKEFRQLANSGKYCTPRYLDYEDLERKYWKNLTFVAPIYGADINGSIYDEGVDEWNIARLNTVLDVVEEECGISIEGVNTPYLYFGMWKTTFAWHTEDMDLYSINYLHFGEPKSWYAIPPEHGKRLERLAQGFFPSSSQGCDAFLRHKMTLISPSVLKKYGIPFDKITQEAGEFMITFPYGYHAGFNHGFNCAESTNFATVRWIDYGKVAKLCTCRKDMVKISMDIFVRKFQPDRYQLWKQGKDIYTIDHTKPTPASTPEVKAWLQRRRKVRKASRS
#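 System: N-terminal GST-fused human GASC-1 (KDM4C) fragment, residues 2-372; amount: enzyme final amount 10 nM; incubation: reaction 30 min RT, detection step 1 h RT; medium: HEPES buffer, pH 7.5, plus ascorbate; technique: LANCE TR-FRET, Eu antibody, ULight-streptavidin, EDTA, ex 340 nm, em 618/671 nm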
# T cruzi growth-1 = T. cruzi intracellular proliferation inhibitors, primary screen, cell-based, beta-gal Tulahuen parasites, NIH3T3 host, luminescence; T. cruzi beta-gal in NIH3T3, GalScreen luminescence, 90 h; inhibition, % at 8.34 µM; 77,000 compounds, 5.9% hits; AID 624255, 2012;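 active = mean inhibition above about 93%, with at least 55% of replicates each passing it, limit read from the data, passing the limit was not always enough; inconclusive = only one of those two conditions holds; inactive = neither condition holds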
# Pf Dd2 growth = P. falciparum Dd2 growth inhibitors, primary screen, SYBR Green fluorescence, single dose replicates; 72 h; stronger effect = lower value; activity change, % at 10 µM; 94,000 compounds, 2.3% hits; AID 1159554, 2015; in the data active = activity change below about -80%; inconclusive = no clear call, values can overlap the other calls
# IDH1 mut inh = inhibitors of IDH1 R132H reductase, primary screen, biochemical, plate reader, single point; Isocitrate dehydrogenase [NADP] cytoplasmic (Homo sapiens), O75874; diaphorase/resazurin fluorescence, 60 min; inhibition, % at 10 µM; 70,000 compounds, 0.18% hits; in the data active = inhibition above about 34%; inconclusive = no clear call, values can overlap the other calls; inactive = below about 11%;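 also: 0% = DMSO and 100% = no enzyme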
# T cruzi growth-2 = T. cruzi intracellular proliferation inhibitors, confirmation, cell-based, NIH3T3 host, beta-gal parasite, luminescence, cherry-pick | inhibition, % at 8.35 µM | AID 651739, 2012 | shares compounds with T cruzi growth-1 | T. cruzi beta-gal in NIH3T3, GalScreen luminescence, 90 h | 5,600 compounds, 72% hits;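 active = mean replicate inhibition above about 95% and at least 55% of replicates individually reaching it, limit read from the data; inconclusive = only one of the two criteria is met; inactive = neither criterion is met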
# T cruzi growth-3 = inhibitors of intracellular T. cruzi replication, confirmation, NIH3T3 host cells, beta-gal parasites, cherry-pick, set 2. 5,600 compounds, 21% hits. shares compounds with T cruzi growth-1. inhibition, % at 2.09 µM. T. cruzi beta-gal in NIH3T3, GalScreen luminescence, 90 h. AID 651740, 2012;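 active = mean inhibition above about 95%, with at least 55% of replicates also reaching it, limit read from the data; inconclusive = meets just one of the two conditions; inactive = meets neither condition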;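 also: plate controls were neutral control median for no effect and positive control median for full effect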
# NIH3T3 tox = cytotoxicity in mouse NIH/3T3 fibroblasts, confirmation, cytotoxicity control for T. cruzi proliferation inhibitor project, cell-based, cherry-pick, single point | shares compounds with T cruzi growth-1 | NIH/3T3 viability, CellTiter-Glo ATP luminescence, 90 h | cytotoxicity (signal decrease), % at 8.35 µM | 5,600 compounds, 14% hits | AID 651742, 2012;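 active = mean signal decrease across replicates above about 35% based on untreated-well scatter, with enough replicates individually passing, limit read from the data; inconclusive = no rule stated though some were filed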;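 also: 0% = median of neutral control wells and 100% = median of positive control wells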
# 3T3 cytotox 2 = NIH/3T3 fibroblast cytotoxicity, confirmation, cytotoxicity control, cell-based, cherry-pick, single point, set 2; shares compounds with T cruzi growth-1; NIH/3T3 viability, CellTiter-Glo ATP luminescence, 90 h; inhibition, % at 24.9 µM; 5,600 compounds, 56% hits; AID 651744, 2012;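 active = mean loss of cell viability signal at or above a set limit, and enough replicates individually reaching it; inconclusive = meets only the mean limit or only the replicate share; inactive = meets neither condition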;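 also: 0% = median of neutral control wells and 100% = median of positive control wells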
# Active calls of the source: *; u = inconclusive; x = no result given. Shown are actives, neighbours in structure and some others; about 5.8% of the full set was active somewhere.
SMILES,GASC1 inh,T cruzi growth-1,Pf Dd2 growth,IDH1 mut inh,T cruzi growth-2,T cruzi growth-3,NIH3T3 tox,3T3 cytotox 2
O=C(Cn1c(=O)oc2ccccc21)Nc1ccc(S(=O)(=O)N2CCOCC2)cc1,x,x,x,0,x,x,x,x
Cc1ccc(-c2ccc3c(c2)O[C@@H](CN(C)C(=O)Nc2ccc(F)cc2)[C@H](C)CN([C@@H](C)CO)S3(=O)=O)cc1,-4,119*,-5,x,95*,42,43*,35*
OC[C@H]1[C@@H](c2ccc(-c3ccccc3)cc2)[C@H]2CN(Cc3cncnc3)CCCCN21,1,62,-5,x,x,x,x,x
C[C@H](CO)N1C[C@H](C)[C@@H](CN(C)C(=O)Nc2ccc(C(F)(F)F)cc2)Oc2c(NC(=O)c3nc4ccccc4s3)cccc2C1=O,0,92*,-35,1,88,70,32,64*
COc1ccc(OC)c(CN2CCN(Cc3cccc([N+](=O)[O-])c3)CC2)c1,x,x,x,0,x,x,x,x
COc1ccc(NC(=O)Cn2cnc3sc4c(c3c2=O)CCC(C)C4)cc1 (stereo not given),x,x,x,0,x,x,x,x
C[C@@H]1CCCCO[C@H](CN(C)Cc2ccccc2)[C@@H](C)CN([C@@H](C)CO)C(=O)c2cc(NC(=O)c3ccncc3)ccc2O1,-1,98*,-13,3,16,-36,-18,-25
COC(=O)c1ccccc1NC(=O)CN(C)S(=O)(=O)c1c(C)cc(C)cc1C,x,x,x,0,x,x,x,x
C[C@H]1CCCCO[C@H](CN(C)S(=O)(=O)c2ccccc2)[C@@H](C)CN([C@@H](C)CO)C(=O)c2cc(NS(=O)(=O)c3ccc(Cl)cc3)ccc2O1,-4,114*,-52,x,103*,94,-12,-7
C[C@@H]1CCCCO[C@H](CN(C)C(=O)Nc2ccc(C(F)(F)F)cc2)[C@@H](C)CN([C@H](C)CO)C(=O)c2cc(NC(=O)Nc3ccc(F)cc3)ccc2O1,0,u,-23,0,x,x,x,x
Cc1ccccc1-c1ccc2c(c1)O[C@H](CN(C)C(=O)Nc1ccccc1)[C@H](C)CN([C@H](C)CO)S2(=O)=O,-4,73,-9,-3,x,x,x,x
COc1ccc(Cl)cc1NC(=O)CSc1nc2ccc(NC(=O)c3ccc(C)cc3)cc2s1,x,x,x,0,x,x,x,x
CC(C)NC(=O)Nc1cccc2c1O[C@H](CN(C)Cc1ccc(Oc3ccccc3)cc1)[C@H](C)CN([C@@H](C)CO)C2=O,-1,54,-71,-1,x,x,x,x
O=C(CSc1nc(O)cc(=O)[nH]1)Nc1cccc(C(F)(F)F)c1,x,x,x,0,x,x,x,x
C[C@@H]1CCCCO[C@H](CN(C)C(=O)Nc2ccc(C(F)(F)F)cc2)[C@@H](C)CN([C@H](C)CO)C(=O)c2cc(NS(=O)(=O)c3ccc(F)cc3)ccc2O1,0,100*,-32,4,109*,49,-11,-11
C[C@H](CO)N1C[C@H](C)[C@@H](CN(C)C(=O)Cc2ccccc2)Oc2ncc(C#Cc3ccccc3F)cc2C1=O,-2,96*,-25,0,108*,65,6,94*
O=C(c1ccc(F)cc1)N1CCCCN2[C@H](CO)[C@H](c3ccc(/C=C/c4ccccc4)cc3)[C@@H]2C1,-2,111*,-18,x,107*,u,23,105*
COc1cc(Cl)c(C)cc1NC(=O)CSc1nc2ccccc2s1,x,x,x,0,x,x,x,x
C[C@H]1CCCCO[C@H](CN(C)S(=O)(=O)c2ccc(F)cc2)[C@@H](C)CN([C@@H](C)CO)C(=O)c2cc(NS(=O)(=O)c3ccc(Cl)cc3)ccc2O1,-1,99*,-67,-1,98*,94,2,-9
Cc1ccc(S(=O)(=O)Nc2cccc3c2O[C@@H](CN(C)Cc2ccc(C(F)(F)F)cc2)[C@@H](C)CN([C@@H](C)CO)C3=O)cc1,-2,61,-23,0,x,x,x,x
CCCNC(=O)N1[C@H](CN(C)C(C)=O)[C@H](c2ccc(C3=CCCC3)cc2)[C@@H]1CO,3,u,6,x,-4,0,2,3
CO[C@H](CN(C)S(=O)(=O)c1ccc(Cl)cc1)[C@H](C)CN(Cc1ccccc1Cl)[C@H](C)CO,-3,106*,-57,-1,111*,26,33,107*
COc1cc([N+](=O)[O-])ccc1NC(=O)CSc1ncccn1,x,x,x,-1,x,x,x,x
O=S(=O)(Cc1ccccc1)N1CCCCN2[C@H](C1)[C@H](c1ccc(C#Cc3ccccc3)cc1)[C@@H]2CO,-2,104*,0,x,108*,u,26,107*
N#C[C@H]1[C@@H](c2ccc(C#Cc3ccccc3F)cc2)[C@H](CO)N1C(=O)C1CCCC1,-2,x,-66,x,x,x,x,x
SMILES,GASC1 inh,T cruzi growth-1,Pf Dd2 growth,IDH1 mut inh,T cruzi growth-2,T cruzi growth-3,NIH3T3 tox,3T3 cytotox 2
O=C(Nc1ccccc1)N1CCCCN2[C@H](C1)[C@H](c1ccc(C#CC3CC3)cc1)[C@@H]2CO,0,54,-58,x,x,x,x,x
C[C@H]1CCCCO[C@H](CN(C)S(=O)(=O)c2ccc(F)cc2)[C@@H](C)CN([C@@H](C)CO)C(=O)c2cc(NC(=O)Nc3ccc(F)cc3)ccc2O1,-3,107*,-72,x,105*,108*,3,10
COc1cccc(NC(=O)N(C)C[C@@H]2Oc3ncc(C#Cc4ccc(F)cc4)cc3C(=O)N([C@H](C)CO)C[C@H]2C)c1,-1,117*,-14,0,108*,102*,5,14
C[C@H]1CN([C@@H](C)CO)S(=O)(=O)c2ccc(C#CC3CCCC3)cc2O[C@H]1CN(C)C(=O)c1cccc(F)c1,0,124*,-56,3,94,94,-3,103*
Cc1ccc(S(=O)(=O)N(C)C[C@@H]2Oc3cc(C4=CCCC4)ccc3S(=O)(=O)N([C@H](C)CO)C[C@@H]2C)cc1,1,x,-71,-37,x,x,x,x
COc1ccc(C#Cc2ccc3c(c2)O[C@H](CN(C)C(=O)Nc2cccc(OC)c2)[C@H](C)CN([C@@H](C)CO)S3(=O)=O)cc1,-3,116*,-86*,x,111*,104*,13,9
C[C@H](CO)N1C[C@H](C)[C@@H](CN(C)Cc2ccc(Cl)c(Cl)c2)Oc2c(NC(=O)Nc3ccc(C(F)(F)F)cc3)cccc2C1=O,-1,u,-18,1,31,-22,7,5
Cc1ccc(NC(=O)CSc2nc(C)cc(-c3ccccc3)n2)cc1,x,x,x,-1,x,x,x,x
Cc1[nH]c(=S)[nH]c(=O)c1Cc1ccc(C(=O)O)o1,x,x,x,3,x,x,x,x
